By inhibition is commonly meant the change of the read-out against control, counted positive when it falls. As usually defined, the solubility is the concentration that dissolves in the medium under given conditions. Usually pIC50 stands for the IC50 on a negative log10 scale, so that one unit is a factor of ten.

Structures are written as SMILES. pIC50: −log10 of the molar value. ≈ marks a conversion by molar mass, not a printed value. Calls of active or inactive are those of the source. No cut-off for these calls is given here.

This is an account of results in ChEMBL document CHEMBL5230161, “Exploring structural effects in a new class of NRF2 inhibitors” (RSC Med Chem, 2023).

One series relates to MCF7. Nature of the series: Inhibition of NRF2/ARE (unknown origin) transfected in human MCF7 cells assessed as cellular activity preincubated with compound for 1 hrs followed by tBHQ addition and measured after 24 hrs by steady-glo luciferase assay relative to control. On the set-up: concentration or dose not given beside the values. Particulars: time 25.0 hrs, dose or concentration not given here. Type of series: cell-based.

Series [1] is described as follows: Solubility of the compound in pH 7.4 PBS buffer. Type of series: physicochemical.
Series [2] deals with A549. As to the kind of experiment: Antiproliferative activity against human A549 cells assessed as inhibition of cell growth incubated for 72 hrs by MTT assay. Type of series: functional. Also on record: scale not given: the % may be the effect or the level left. An outline of the steps: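 A549 human lung cancer cells exposed to a single 5 μmol L⁻¹ dose for 72 h; viability read by MTT assay.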

Series [3] concerns the target T1, Nuclear factor erythroid 2-related factor 2 (Homo sapiens) (UniProt Q16236).
T1 sequence (whole entry): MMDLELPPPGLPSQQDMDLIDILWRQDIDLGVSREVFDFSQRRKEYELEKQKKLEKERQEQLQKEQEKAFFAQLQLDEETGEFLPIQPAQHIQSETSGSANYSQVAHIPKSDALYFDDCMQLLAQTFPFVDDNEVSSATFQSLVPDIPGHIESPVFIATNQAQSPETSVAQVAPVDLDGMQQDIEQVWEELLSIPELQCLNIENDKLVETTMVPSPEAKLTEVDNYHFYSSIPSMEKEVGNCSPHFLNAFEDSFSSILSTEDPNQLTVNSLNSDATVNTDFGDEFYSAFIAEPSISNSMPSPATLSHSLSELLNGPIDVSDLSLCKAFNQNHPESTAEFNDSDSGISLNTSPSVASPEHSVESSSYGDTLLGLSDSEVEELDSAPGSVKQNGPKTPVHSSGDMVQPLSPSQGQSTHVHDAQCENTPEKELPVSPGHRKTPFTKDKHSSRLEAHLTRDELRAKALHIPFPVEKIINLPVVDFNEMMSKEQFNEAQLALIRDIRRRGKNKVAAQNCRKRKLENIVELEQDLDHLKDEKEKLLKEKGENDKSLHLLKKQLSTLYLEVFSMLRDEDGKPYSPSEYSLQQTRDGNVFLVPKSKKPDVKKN
Nature of the series: Inhibition of NRF2 signalling pathway in human A549 cells assessed as decrease in NQO1 mRNA level at 5 to 10 uM incubated for 24 hrs by RT-PCR analysis. The class given is cell-based. Particulars: dose 5-10 µM. An outline of the steps: (§1)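 A549 cells incubated with compound 24 h; NQO1, GCLC, AKR1C2, GCLM mRNA by RT-PCR, normalized to GAPDH and DMSO vehicle; representative of 3 independent experiments.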

Series [4] has as its target T1, Nuclear factor erythroid 2-related factor 2 (Homo sapiens). Nature of the series: Inhibition of NRF2 signalling pathway in human A549 cells assessed as decrease in GCLC mRNA level at 5 to 10 uM incubated for 24 hrs by RT-PCR analysis. Type of series: cell-based. Particulars: dose 5-10 µM. The method, boiled down:
as §1

The target is the same in series [5]. As to the kind of experiment: Inhibition of NRF2 signalling pathway in human A549 cells assessed as decrease in AKR1C2 mRNA level at 5 to 10 uM incubated for 24 hrs by RT-PCR analysis. The class given is cell-based. As to conditions: dose 5-10 µM. An outline of the steps: as §1
Series [6] has the same target. As to the kind of experiment: Inhibition of NRF2 signalling pathway in human A549 cells assessed as decrease in GCLM mRNA level at 5 to 10 uM incubated for 24 hrs by RT-PCR analysis. The class given is cell-based. As to conditions: dose 5-10 µM. An outline of the steps:
as §1

The subject of series [7] is A549. Nature of the series: Antiproliferative activity against human A549 cells assessed as reduction in cell viability incubated for 72 hrs by MTT assay. Particulars: A549, 72 h. Type of series: functional, cell-based. (In general: Tetrazolium dyes change colour on reduction, which living cells bring about.)
For another series, the system named is NCI-H358. Nature of the series: Antiproliferative activity against human NCI-H358 cells assessed as reduction in cell viability incubated for 72 hrs by MTT assay. Particulars: NCI-H358, 72 h. The class given is functional, cell-based.
Series [8] has as its system A549. Nature of the series: Induction of cell cycle arrest in human A549 cells assessed as accumulation of cells at G2/M phase at 3 uM incubated for 24 hrs by PI staining based flow cytometric analysis. Type of series: functional. An outline of the steps:
(§2)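 A549 or H460 cells synchronized in low-serum medium 12 h, then inhibitor 24 h; propidium iodide staining, flow cytometry, univariate cell-cycle model (Watson pragmatic, G0/1 and G2/M peak constraints); % of total cells as mean ± SE, n = 2-3 independent experiments.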

The test system of the next series is NCI-H460. As to the kind of experiment: Induction of cell cycle arrest in human NCI-H460 cells assessed as accumulation of cells at G2/M phase at 3 uM incubated for 24 hrs by PI staining based flow cytometric analysis. Type of series: functional. An outline of the steps:
as §2

Series [9] concerns A549. Nature of the series: Inhibition of cell migration in human A549 cells at 10 uM incubated for 24 hrs by DAPI staining based transwell migration assay relative to control. Type of series: functional. An outline of the steps:
(§3)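 Transwell migration of A549 cells seeded in serum-free medium with DMSO vehicle or compound (1, 5, 10 μmol L⁻¹) in top chamber; bottom medium with compound and 5% FBS chemoattractant; 24 h, filters fixed, unmigrated cells removed, DAPI stain, 9 fields imaged per insert; two inserts per condition, n = 2-3; one- or two-way ANOVA vs vehicle.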

The subject of series [10] is A549. As to the kind of experiment: Inhibition of cell migration in human A549 cells at 1 uM incubated for 24 hrs by DAPI staining based transwell migration assay. Type of series: functional. The method, boiled down:
as §3

Series [11] concerns A549. Nature of the series: Inhibition of cell migration in human A549 cells at 5 uM incubated for 24 hrs by DAPI staining based transwell migration assay relative to control. The class given is functional. The method, boiled down:
as §3

As for `Cc1ccnc(Nc2ncc(-c3ccccc3)cc2C#N)c1`, the inhibition in the series on MCF7 was 46.7%. Besides, the solubility in series [1] was 209 µM (≈ 59.8 µg/mL). Besides, the Activity in the series on A549 [2] worked out at 59.8%. In addition, the inhibition result in series [3], in series [4], in [5] and in [6] was “Active” throughout. Moreover, the results for the pIC50 in the series with A549 [7] and with NCI-H358 were 6.21 and 6.24, respectively. Also, the outcome in the series with A549 [8] and with NCI-H460 was Active. Also, the inhibition at 10 µM in the series on A549 [9] is 79%. Besides, the inhibition result in the series on A549 [10] is “inactive”. The molecule further had an inhibition at 5 µM in the series with A549 [11] of 72%.
